Activity calls are given as the source filed them. The calls are words filed in the database; no cut-off is given here.

For assay [1], the system named is MDA-MB-468. Description: Antiproliferative activity against human MDA-MB-468 cells transfected with CRBN siRNA LQ-021086-10-0002 assessed as cell growth inhibition after 4 days by WST-8 assay. The assay is classed as functional, cell-based. The note with it: MDA-MB-468, 96 h. The essentials:
(§1)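 MDA-MB-231 or MDA-MB-468 cells transfected for 2 days using Lipofectamine RNAiMAX with MDM2 siRNA, one of two CRBN siRNAs, or non-targeting control siRNA. Compound then added and growth read by WST-8 at 450 nm.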
(In general: Tetrazolium assays rely on reduction of a dye to a coloured formazan, in cell work by metabolically active cells.)

Assay [2] deals with T1, E3 ubiquitin-protein ligase Mdm2 (Homo sapiens, UniProt Q00987). Nature of the assay: Induction of MDM2 degradation in human RS4:11 cells assessed as downregulation of MDM2 at 1 to 30 nM after 1 hr by Western blot analysis. The class given is cell-based. The essentials: (§2)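 Western blots of MDM2 and p53 protein were run on RS4;11 cells (wild-type p53) in RPMI 1640 with 10% FBS. 2×10^6 cells/well were treated at the indicated concentrations for 1 h or 2 h. Lysis was in ice-cold buffer with protease inhibitor, followed by probing with specific antibodies.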

In assay [3] the target is T1, E3 ubiquitin-protein ligase Mdm2. Description: Induction of MDM2 degradation in human RS4:11/IRMI-2 cells harboring p53 hotspot mutation Y236H/R249G assessed as downregulation of MDM2 at 1 to 30 nM after 2 hrs by Western blot analysis. The assay is classed as cell-based. The essentials:
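RS4;11/IRMI-2 cells are an MDM2 inhibitor-resistant line derived from RS4;11, with p53 mutations confirmed by sequencing. 2×10^6 cells/well were treated 2 h at the indicated concentrations. MDM2 protein was probed by Western blot after lysis in ice-cold buffer with protease inhibitor.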
In general terms: In western blotting, separated proteins are transferred to a membrane and probed.

Assay [4] deals with Cellular tumor antigen p53 (Homo sapiens) (UniProt P04637). Nature of the assay: Activation of p53 in human RS4:11 cells assessed as increase in CDKN1A mRNA expression at 10 nM after 1 to 2 hrs by qRT-PCR analysis. The assay is classed as cell-based. The essentials: (§3)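 RS4;11 cells (RPMI 1640, 10% FBS, 37 °C, 5% CO2) treated with 3 nM or 10 nM compound; total RNA extracted and mRNA of p53 targets MDM2, CDKN1A, PUMA and BAX quantified by qRT-PCR. Mean ± standard error from at least three independent experiments.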
(In general: Real-time PCR tracks product formation cycle by cycle.)

Assay [5] concerns HL-60. Nature of the assay: Antiproliferative activity against human HL60 cells with lack of p53 assessed as cell growth inhibition after 4 days by WST-8 assay. The assay is classed as functional, cell-based. The essentials:
(§4)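 Leukemia cells seeded at 10000–20000 cells/well, breast cancer lines at 5000–10000 cells/well. Serially diluted compound added, then 4 days at 37 °C, 5% CO2. Growth read with WST-8 reagent after at least 1 h, absorbance at 450 nm. RS4;11, MOLM-13 and breast lines were grown in RPMI 1640; MV-4-11 and HL-60 in IMDM; all with 10% FBS. Mean ± SE, at least three independent experiments.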

The subject of assay [6] is MDA-MB-231. Description: Antiproliferative activity against human MDA-MB-231 cells transfected with CRBN siRNA LQ-021086-10-0002 assessed as cell growth inhibition after 4 days by WST-8 assay. The assay is classed as functional, cell-based. The note with it: MDA-MB-231, 72 h, in the assay text read “after 3 days” for “after 4 days”. The essentials:
as §1

Assay [7] concerns MDA-MB-231. Nature of the assay: Antiproliferative activity against human MDA-MB-231 cells assessed as cell growth inhibition after 4 days in presence of control siRNA for 3 days followed by compound treatment by WST-8 assay. The class given is functional, cell-based.
The target of assay [8] is T2, Protein cereblon/Eukaryotic peptide chain release factor GTP-binding subunit ERF3A/DNA damage-binding protein 1/Cullin-4A (Homo sapiens) (UniProt Q96SW2+Q16531+Q13619+P15170). Description: Protac activity at GSPT1/CUL4/DDB1/CRBN in human RS4:11 cells expressing wild type p53 assessed as decrease in GSPT1 protein level at 10 nM by Western blot analysis. The assay is classed as cell-based. The procedure, abridged: (§5)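 RS4;11 (wild-type p53) or RS4;11/IRMI-2 (MDM2 inhibitor-resistant derivative, mutant p53) cells kept in RPMI 1640 with 10% FBS at 37 °C, 5% CO₂. 2×10^6 cells/well treated at the indicated concentrations and times, then lysed in ice-cold lysis buffer with protease inhibitor. GSPT1 detected by Western blot with a specific antibody.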

For assay [9], the target named is Cellular tumor antigen p53 (Homo sapiens) (UniProt P04637). Nature of the assay: Activation of p53 in human RS4:11 cells assessed as increase in MDM2 mRNA expression at 10 nM after 1 to 2 hrs by qRT-PCR analysis. The class given is cell-based. The essentials: as §3
For assay [10], the system named is MDA-MB-468. Nature of the assay: Antiproliferative activity against human MDA-MB-468 cells assessed as cell growth inhibition after 4 days in presence of control siRNA for 3 days followed by compound treatment by WST-8 assay. The class given is functional, cell-based.
In assay [11] the target is Cellular tumor antigen p53 (Homo sapiens) (UniProt P04637). Description: Activation of p53 in human RS4:11 cells assessed as increase in BAX mRNA expression at 10 nM after 1 to 2 hrs by qRT-PCR analysis. The class given is cell-based. The essentials:
as §3

Assay [12] has as its target T1, E3 ubiquitin-protein ligase Mdm2. Nature of the assay: Induction of MDM2 degradation in human RS4:11 cells assessed as downregulation of MDM2 at 1 to 30 nM after 2 hrs by Western blot analysis. The assay is classed as cell-based. The essentials: as §2
Assay [13] relates to MDA-MB-468. Nature of the assay: Antiproliferative activity against human MDA-MB-468 cells transfected with CRBN siRNA LQ-021086-11-0002 assessed as cell growth inhibition after 4 days by WST-8 assay. The class given is functional, cell-based. The note with it: MDA-MB-468, 96 h. The essentials: as §1
For assay [14], the target named is T1, E3 ubiquitin-protein ligase Mdm2. Description: Induction of MDM2 degradation in human RS4:11 cells assessed as upregulation of p53 at 1 to 30 nM after 1 hr by Western blot analysis. The class given is cell-based. The essentials:
as §2

Assay [15] deals with MDA-MB-231. Nature of the assay: Antiproliferative activity against human MDA-MB-231 cells harboring mutant p53 assessed as cell growth inhibition after 4 days by WST-8 assay. The class given is functional, cell-based. The essentials:
as §4

In assay [16] the target is T1, E3 ubiquitin-protein ligase Mdm2. Description: Induction of MDM2 degradation in human RS4:11 cells assessed as upregulation of p53 at 1 to 30 nM after 2 hrs by Western blot analysis. The class given is cell-based. The procedure, abridged: as §2
Assay [17] has as its target Cellular tumor antigen p53 (Homo sapiens) (UniProt P04637). Nature of the assay: Activation of p53 in human RS4:11 cells assessed as increase in PUMA mRNA expression at 10 nM after 1 to 2 hrs by qRT-PCR analysis. The class given is cell-based. The procedure, abridged: as §3
Assay [18] relates to MDA-MB-468. Nature of the assay: Antiproliferative activity against human MDA-MB-468 cells harboring mutant p53 assessed as cell growth inhibition after 4 days by WST-8 assay. The assay is classed as functional, cell-based. The essentials:
as §4

The target in assay [19] is T2, Protein cereblon/Eukaryotic peptide chain release factor GTP-binding subunit ERF3A/DNA damage-binding protein 1/Cullin-4A (Homo sapiens). Nature of the assay: Protac activity at GSPT1/CUL4/DDB1/CRBN in human RS4:11 cells expressing wild type p53 assessed as decrease in GSPT1 protein level measured upto 24 hrs by Western blot analysis. The class given is cell-based. The essentials: as §5

The nature of assay [20]: Antiproliferative activity against human RS4:11/IRMI-2 cells harboring p53 hotspot mutation Y236H/R249G assessed as MDM2-independent cell growth inhibition after 4 days by WST-8 assay. The assay is classed as functional, cell-based. The conditions noted are these: RS4-11, 96 h. The essentials: as §4
Assay [21] relates to RS4-11. Nature of the assay: Antiproliferative activity against human RS4:11 cells expressing wild type p53 assessed as MDM2-independent cell growth inhibition after 4 days by WST-8 assay. The assay is classed as functional, cell-based. The conditions noted are these: RS4-11, 96 h. The procedure, abridged:
as §4

For assay [22], the system named is MDA-MB-231. Description: Antiproliferative activity against human MDA-MB-231 cells transfected with CRBN siRNA LQ-021086-11-0002 assessed as cell growth inhibition after 4 days by WST-8 assay. The assay is classed as functional, cell-based. The note with it: MDA-MB-231, 96 h. The procedure, abridged:
as §1

Assay [23] is filed under the species Homo sapiens. Description: Antiproliferative activity against human RS4:11/IRMI-2 cells harboring p53 hotspot mutation Y236H/R249G assessed as cell growth inhibition after 4 days by WST-8 assay. The assay is classed as functional, cell-based. The procedure, abridged:
as §4

Chain of Cellular tumor antigen p53 (Homo sapiens) (P04637 whole entry, looked up): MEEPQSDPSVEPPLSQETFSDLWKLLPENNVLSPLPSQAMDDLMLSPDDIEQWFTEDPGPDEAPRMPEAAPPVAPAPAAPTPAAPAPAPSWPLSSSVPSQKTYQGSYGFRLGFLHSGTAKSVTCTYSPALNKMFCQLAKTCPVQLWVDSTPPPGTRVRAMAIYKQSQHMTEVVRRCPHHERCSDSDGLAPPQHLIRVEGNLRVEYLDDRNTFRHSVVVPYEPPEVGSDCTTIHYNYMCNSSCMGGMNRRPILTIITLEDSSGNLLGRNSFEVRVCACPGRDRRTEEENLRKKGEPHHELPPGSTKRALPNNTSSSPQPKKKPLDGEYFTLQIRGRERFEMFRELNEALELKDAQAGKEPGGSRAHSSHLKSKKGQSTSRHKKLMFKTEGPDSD
T1 sequence (Q00987 whole entry, looked up): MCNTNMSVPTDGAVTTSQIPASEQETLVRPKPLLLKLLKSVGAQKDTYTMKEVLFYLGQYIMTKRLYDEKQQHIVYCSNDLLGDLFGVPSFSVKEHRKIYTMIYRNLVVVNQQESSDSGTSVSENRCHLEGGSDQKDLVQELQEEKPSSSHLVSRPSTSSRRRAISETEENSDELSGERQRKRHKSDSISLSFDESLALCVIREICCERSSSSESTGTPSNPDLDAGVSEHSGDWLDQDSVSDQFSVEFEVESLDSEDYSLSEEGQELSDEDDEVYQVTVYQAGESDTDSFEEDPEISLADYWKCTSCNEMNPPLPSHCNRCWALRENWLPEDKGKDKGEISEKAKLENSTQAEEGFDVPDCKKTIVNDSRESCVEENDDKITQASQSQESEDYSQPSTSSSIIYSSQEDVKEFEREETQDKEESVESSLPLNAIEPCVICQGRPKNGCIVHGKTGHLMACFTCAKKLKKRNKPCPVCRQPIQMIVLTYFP
T2 sequence (P15170 whole entry, looked up): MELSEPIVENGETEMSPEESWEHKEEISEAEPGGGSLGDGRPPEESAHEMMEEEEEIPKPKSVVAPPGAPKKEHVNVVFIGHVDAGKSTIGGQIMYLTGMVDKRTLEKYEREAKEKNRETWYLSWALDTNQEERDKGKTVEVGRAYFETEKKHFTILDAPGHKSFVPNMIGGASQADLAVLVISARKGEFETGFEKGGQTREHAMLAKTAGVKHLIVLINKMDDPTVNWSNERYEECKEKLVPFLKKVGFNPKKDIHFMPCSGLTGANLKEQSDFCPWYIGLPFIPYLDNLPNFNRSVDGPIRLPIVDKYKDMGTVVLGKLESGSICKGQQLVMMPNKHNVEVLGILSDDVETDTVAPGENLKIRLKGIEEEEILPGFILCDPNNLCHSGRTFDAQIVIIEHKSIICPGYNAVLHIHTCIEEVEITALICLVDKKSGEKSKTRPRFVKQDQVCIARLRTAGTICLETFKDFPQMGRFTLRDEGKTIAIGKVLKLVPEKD
T2 sequence (Q13619 whole entry, looked up): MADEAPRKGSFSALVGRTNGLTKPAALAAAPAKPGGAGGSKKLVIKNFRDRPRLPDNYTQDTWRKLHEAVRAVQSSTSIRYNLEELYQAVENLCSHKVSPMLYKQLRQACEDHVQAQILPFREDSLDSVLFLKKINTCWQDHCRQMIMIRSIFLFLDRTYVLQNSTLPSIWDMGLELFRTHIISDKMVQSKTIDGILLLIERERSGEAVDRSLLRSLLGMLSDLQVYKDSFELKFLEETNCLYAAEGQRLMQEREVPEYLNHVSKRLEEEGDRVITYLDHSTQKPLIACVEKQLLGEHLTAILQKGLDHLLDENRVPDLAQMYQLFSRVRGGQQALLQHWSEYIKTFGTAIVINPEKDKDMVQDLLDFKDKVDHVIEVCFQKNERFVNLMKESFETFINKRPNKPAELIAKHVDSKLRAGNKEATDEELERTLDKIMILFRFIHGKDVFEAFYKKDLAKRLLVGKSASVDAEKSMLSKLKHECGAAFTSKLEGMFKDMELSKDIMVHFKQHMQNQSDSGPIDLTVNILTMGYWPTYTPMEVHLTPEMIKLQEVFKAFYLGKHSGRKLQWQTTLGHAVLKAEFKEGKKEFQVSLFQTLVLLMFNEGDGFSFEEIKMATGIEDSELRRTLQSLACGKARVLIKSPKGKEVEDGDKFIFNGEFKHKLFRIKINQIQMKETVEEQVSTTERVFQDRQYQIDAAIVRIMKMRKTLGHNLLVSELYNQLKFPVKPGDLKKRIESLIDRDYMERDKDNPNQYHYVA
T2 sequence (Q16531 whole entry, looked up): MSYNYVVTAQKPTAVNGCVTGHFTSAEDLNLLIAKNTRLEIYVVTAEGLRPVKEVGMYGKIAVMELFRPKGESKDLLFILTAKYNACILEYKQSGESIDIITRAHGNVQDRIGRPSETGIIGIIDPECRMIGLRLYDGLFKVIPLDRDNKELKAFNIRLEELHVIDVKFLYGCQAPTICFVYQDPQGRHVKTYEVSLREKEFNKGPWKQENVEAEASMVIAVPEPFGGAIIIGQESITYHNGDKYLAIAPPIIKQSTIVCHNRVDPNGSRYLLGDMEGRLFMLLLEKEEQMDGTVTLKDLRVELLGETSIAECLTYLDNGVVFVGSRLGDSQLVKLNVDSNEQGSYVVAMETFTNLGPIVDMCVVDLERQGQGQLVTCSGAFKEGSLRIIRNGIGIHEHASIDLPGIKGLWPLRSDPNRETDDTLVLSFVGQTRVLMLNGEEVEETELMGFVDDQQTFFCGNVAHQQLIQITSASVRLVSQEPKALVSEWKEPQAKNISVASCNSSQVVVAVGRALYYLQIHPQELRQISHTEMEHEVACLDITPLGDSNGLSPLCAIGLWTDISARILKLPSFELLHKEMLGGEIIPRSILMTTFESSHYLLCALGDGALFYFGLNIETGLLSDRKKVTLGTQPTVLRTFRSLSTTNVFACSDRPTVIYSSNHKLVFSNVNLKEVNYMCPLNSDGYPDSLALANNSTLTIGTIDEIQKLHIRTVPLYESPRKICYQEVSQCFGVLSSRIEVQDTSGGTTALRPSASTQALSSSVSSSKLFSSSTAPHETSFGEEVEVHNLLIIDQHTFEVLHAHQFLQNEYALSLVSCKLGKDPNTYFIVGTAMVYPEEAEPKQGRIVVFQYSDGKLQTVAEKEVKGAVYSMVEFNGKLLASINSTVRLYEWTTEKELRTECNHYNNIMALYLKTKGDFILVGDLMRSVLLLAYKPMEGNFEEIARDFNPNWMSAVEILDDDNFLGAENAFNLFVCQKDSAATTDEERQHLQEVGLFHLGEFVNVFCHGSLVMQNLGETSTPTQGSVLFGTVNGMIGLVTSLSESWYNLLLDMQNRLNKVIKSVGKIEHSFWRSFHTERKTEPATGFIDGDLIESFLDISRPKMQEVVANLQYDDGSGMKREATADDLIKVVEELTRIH
T2 sequence (Q96SW2 whole entry, looked up): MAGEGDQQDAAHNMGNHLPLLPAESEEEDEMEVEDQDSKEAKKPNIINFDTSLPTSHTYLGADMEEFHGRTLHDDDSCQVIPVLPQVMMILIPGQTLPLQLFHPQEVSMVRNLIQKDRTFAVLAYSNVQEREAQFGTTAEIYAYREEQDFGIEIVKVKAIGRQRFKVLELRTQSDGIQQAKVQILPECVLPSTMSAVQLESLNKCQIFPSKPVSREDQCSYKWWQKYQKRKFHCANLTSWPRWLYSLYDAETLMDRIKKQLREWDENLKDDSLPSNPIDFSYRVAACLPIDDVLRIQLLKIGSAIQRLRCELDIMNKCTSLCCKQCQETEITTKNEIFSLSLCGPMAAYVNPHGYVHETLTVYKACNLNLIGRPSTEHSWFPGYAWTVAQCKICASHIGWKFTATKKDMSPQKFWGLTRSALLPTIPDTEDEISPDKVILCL

The IC50 is the concentration that inhibits the measured activity by half. Turning to `O=C1CCC(N2Cc3c(CCCCCNC(=O)c4ccc(NC(=O)[C@@H]5NC6(CCCCC6)[C@@]6(C(=O)Nc7cc(Cl)ccc76)[C@H]5c5cccc(Cl)c5F)cc4)cccc3C2=O)C(=O)N1` (stereo partly drawn), the IC50 in assay [1] is greater than 3000 nM; in assay [6], greater than 3000 nM; in assay [7] it was greater than 3000 nM; in assay [10], greater than 3000 nM; in [13], greater than 3000 nM; in assay [20] it was greater than 10000 nM. For the same compound, the IC50 is 7.9 nM in [21] and greater than 3000 nM in assay [22]. The result in assay [2], in assay [3], in [4], in [9], in [11] and in assay [12] was Active. The result in assay [14], in assay [16] and in [17] was Active. In addition, the “growth inhibition (GI)” value in [5], in assay [15], in assay [18] and in assay [23] was “inactive” in each case. Moreover, the result in [8] and in assay [19] was inactive.
